Laboratory results taken from ChEMBL document CHEMBL2040727, “Substituted thiazoles VI. Synthesis and antitumor activity of new 2-acetamido- and 2 or 3-propanamido-thiazole analogs” (2012).

Legend:
Type in all cases: functional
MOLT-4 = assay: Growth inhibition of human MOLT4 cells at 10 uM after 48 hrs by coulter counter analysis; conditions: MOLT-4, 48 h, read-out: GI
Method in brief: (§1)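 Single-dose NCI 60-line panel screen of test compounds. Cells grown in RPMI 1640 with 10% FBS. Compounds dissolved in DMSO, then diluted in phosphate buffer saline (final DMSO below 1%). Wells run in duplicate at 6 × 10⁴ cells/ml. Controls held PBS and DMSO at matching dilutions. Incubation 48 h at 37 °C under humidified 5% CO2. Cells diluted tenfold in saline and counted by Coulter counter. Percent growth inhibition taken from mean-graph of treated-cell growth.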

RPMI-8226 = assay: Growth inhibition of human RPMI8226 cells at 10 uM after 48 hrs by coulter counter analysis; conditions: RPMI-8226, 48 h, read-out: GI; method in brief: as §1
SR = assay: Growth inhibition of human SR cells at 10 uM after 48 hrs by coulter counter analysis; conditions: read-out: GI
Method in brief: (§2)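 Single-dose screen in the NCI 60 cell line panel. Cells grown in RPMI 1640 with 10% FBS. Compounds dissolved in DMSO and diluted in phosphate buffered saline, final DMSO under 1%. Duplicate wells seeded from culture at 6 × 10⁴ cells/ml. Incubated 48 h at 37 °C, humidified, 5% CO2. Cells diluted tenfold in saline and Coulter-counted. Percent growth inhibition computed against PBS/DMSO controls.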

A549 = assay: Growth inhibition of human A549/ATCC cells at 10 uM after 48 hrs by coulter counter analysis; conditions: A549, 48 h, read-out: GI; method in brief: as §1
NCI-H226 = assay: Growth inhibition of human NCI-H226 cells at 10 uM after 48 hrs by coulter counter analysis; conditions: NCI-H226, 48 h, read-out: GI; method in brief: as §1
NCI-H322M = assay: Growth inhibition of human NCI-H322M cells at 10 uM after 48 hrs by coulter counter analysis; conditions: read-out: GI; method in brief: as §1
NCI-H460 = assay: Growth inhibition of human NCI-H460 cells at 10 uM after 48 hrs by coulter counter analysis; conditions: NCI-H460, 48 h, read-out: GI; method in brief: as §1
NCI-H522 = assay: Growth inhibition of human NCI-H522 cells at 10 uM after 48 hrs by coulter counter analysis; conditions: NCI-H522, 48 h, read-out: GI; method in brief: as §1
COLO 205 = assay: Growth inhibition of human COLO205 cells at 10 uM after 48 hrs by coulter counter analysis; conditions: COLO 205, 48 h, read-out: GI; method in brief: as §1
HCC 2998 = assay: Growth inhibition of human HCC2998 cells at 10 uM after 48 hrs by coulter counter analysis; conditions: HCC 2998, 48 h, read-out: GI; method in brief: as §1
HCT-116 = assay: Growth inhibition of human HCT116 cells at 10 uM after 48 hrs by coulter counter analysis; conditions: HCT-116, 48 h, read-out: GI; method in brief: as §1
HCT-15 = assay: Growth inhibition of human HCT15 cells at 10 uM after 48 hrs by coulter counter analysis; conditions: HCT-15, 48 h, read-out: GI; method in brief: as §1
HT-29 = assay: Growth inhibition of human HT-29 cells at 10 uM after 48 hrs by coulter counter analysis; conditions: HT-29, 48 h, read-out: GI; method in brief: as §1
KM12 = assay: Growth inhibition of human KM12 cells at 10 uM after 48 hrs by coulter counter analysis; conditions: KM12, 48 h, read-out: GI; method in brief: as §1
SW-620 = assay: Growth inhibition of human SW620 cells at 10 uM after 48 hrs by coulter counter analysis; conditions: SW-620, 48 h, read-out: GI; method in brief: as §2
SF-268 = assay: Growth inhibition of human SF268 cells at 10 uM after 48 hrs by coulter counter analysis; conditions: SF-268, 48 h, read-out: GI; method in brief: as §1
SF-539 = assay: Growth inhibition of human SF539 cells at 10 uM after 48 hrs by coulter counter analysis; conditions: SF-539, 48 h, read-out: GI; method in brief: as §1
SNB-75 = assay: Growth inhibition of human SNB75 cells at 10 uM after 48 hrs by coulter counter analysis; conditions: SNB-75, 48 h, read-out: GI; method in brief: as §2
LOX IMVI = assay: Growth inhibition of human LOXIMVI cells at 10 uM after 48 hrs by coulter counter analysis; conditions: read-out: GI; method in brief: as §1
M14 = assay: Growth inhibition of human M14 cells at 10 uM after 48 hrs by coulter counter analysis; conditions: M14, 48 h, read-out: GI; method in brief: as §1
MDA-MB-435 = assay: Growth inhibition of human MDA-MB-435 cells at 10 uM after 48 hrs by coulter counter analysis; conditions: MDA-MB-435, 48 h, read-out: GI; method in brief: as §1
SK-MEL-28 = assay: Growth inhibition of human SK-MEL-28 cells at 10 uM after 48 hrs by coulter counter analysis; conditions: SK-MEL-28, 48 h, read-out: GI; method in brief: as §1
SK-MEL-5 = assay: Growth inhibition of human SK-MEL-5 cells at 10 uM after 48 hrs by coulter counter analysis; conditions: SK-MEL-5, 48 h, read-out: GI; method in brief: as §1
IGROV-1 = assay: Growth inhibition of human IGROV1 cells at 10 uM after 48 hrs by coulter counter analysis; conditions: IGROV-1, 48 h, read-out: GI; method in brief: as §1
OVCAR-4 = assay: Growth inhibition of human OVCAR4 cells at 10 uM after 48 hrs by coulter counter analysis; conditions: OVCAR-4, 48 h, read-out: GI; method in brief: as §1
[1] = Growth inhibition of human NCI-ADR-RES cells at 10 uM after 48 hrs by coulter counter analysis; conditions: read-out: GI; method in brief: as §1
786-0 = assay: Growth inhibition of human 786-0 cells at 10 uM after 48 hrs by coulter counter analysis; conditions: 786-0, 48 h, read-out: GI; method in brief: as §1
ACHN = assay: Growth inhibition of human ACHN cells at 10 uM after 48 hrs by coulter counter analysis; conditions: read-out: GI; method in brief: as §1
CAKI-1 = assay: Growth inhibition of human Caki1 cells at 10 uM after 48 hrs by coulter counter analysis; conditions: CAKI-1, 48 h, read-out: GI; method in brief: as §1
RXF 393 = assay: Growth inhibition of human RXF393 cells at 10 uM after 48 hrs by coulter counter analysis; conditions: RXF 393, 48 h, read-out: GI; method in brief: as §1
PC-3 = assay: Growth inhibition of human PC3 cells at 10 uM after 48 hrs by coulter counter analysis; conditions: PC-3, 48 h, read-out: GI; method in brief: as §1
DU-145 = assay: Growth inhibition of human DU145 cells at 10 uM after 48 hrs by coulter counter analysis; conditions: DU-145, 48 h, read-out: GI; method in brief: as §1
MCF7 = assay: Growth inhibition of human MCF7 cells at 10 uM after 48 hrs by coulter counter analysis; conditions: MCF7, 48 h, read-out: GI; method in brief: as §1
MDA-MB-231 = assay: Growth inhibition of human MDA-MB-231 cells at 10 uM after 48 hrs by coulter counter analysis; conditions: MDA-MB-231, 48 h, read-out: GI; method in brief: as §1
[2] = Growth inhibition of human Hs 578T cells at 10 uM after 48 hrs by coulter counter analysis; conditions: read-out: GI; method in brief: as §1
CCRF-CEM = assay: Growth inhibition of human CCRF-CEM cells at 10 uM after 48 hrs by coulter counter analysis; conditions: read-out: GI; method in brief: as §1

Measured: inhibition of growth at 10 µM

CCOC(=O)c1sc(NC(=O)CCN2CCN(c3ccccc3)CC2)nc1C
< 10%: all assays above

CC(C(=O)Nc1nccs1)N1CCN(c2ccccc2)CC1 (configuration not stated)
< 10%: all assays above
